From ChEMBL document CHEMBL4808215, “Discovery of Selective Small-Molecule Inhibitors for the ENL YEATS Domain” (J Med Chem, 2021)
One block for each compound: values may come before it. The source made the active and inactive calls. The calls are words filed in the database; no cut-off is given here.

Tests used:
Protein ENL = target: T1, Protein ENL (Homo sapiens, UniProt Q03111); assay: Inhibition of human His-ENL YEATS domain and biotinylated H3K9ac peptide interaction by AlphaScreen assay
T1 sequence (Q03111 whole entry): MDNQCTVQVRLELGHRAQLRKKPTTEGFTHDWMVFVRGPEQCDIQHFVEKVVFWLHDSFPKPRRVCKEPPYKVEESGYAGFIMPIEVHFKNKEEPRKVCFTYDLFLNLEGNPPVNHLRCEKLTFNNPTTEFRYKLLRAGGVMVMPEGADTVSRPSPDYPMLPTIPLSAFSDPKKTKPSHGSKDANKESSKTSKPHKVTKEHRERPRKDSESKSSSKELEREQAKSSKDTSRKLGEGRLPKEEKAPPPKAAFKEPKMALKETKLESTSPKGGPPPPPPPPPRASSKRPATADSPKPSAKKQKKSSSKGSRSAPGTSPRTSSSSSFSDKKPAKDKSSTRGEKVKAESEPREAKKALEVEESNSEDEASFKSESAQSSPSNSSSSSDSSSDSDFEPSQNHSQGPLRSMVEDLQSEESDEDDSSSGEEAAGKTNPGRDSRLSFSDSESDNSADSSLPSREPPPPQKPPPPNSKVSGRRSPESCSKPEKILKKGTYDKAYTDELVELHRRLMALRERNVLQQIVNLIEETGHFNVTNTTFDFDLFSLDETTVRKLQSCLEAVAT

[1] = target: T2, YEATS domain-containing protein 2 (Homo sapiens, UniProt Q9ULM3); assay: Inhibition of human His-YEATS2 YEATS domain and biotinylated […] peptide interaction by AlphaScreen assay
T2 sequence (Q9ULM3 whole entry): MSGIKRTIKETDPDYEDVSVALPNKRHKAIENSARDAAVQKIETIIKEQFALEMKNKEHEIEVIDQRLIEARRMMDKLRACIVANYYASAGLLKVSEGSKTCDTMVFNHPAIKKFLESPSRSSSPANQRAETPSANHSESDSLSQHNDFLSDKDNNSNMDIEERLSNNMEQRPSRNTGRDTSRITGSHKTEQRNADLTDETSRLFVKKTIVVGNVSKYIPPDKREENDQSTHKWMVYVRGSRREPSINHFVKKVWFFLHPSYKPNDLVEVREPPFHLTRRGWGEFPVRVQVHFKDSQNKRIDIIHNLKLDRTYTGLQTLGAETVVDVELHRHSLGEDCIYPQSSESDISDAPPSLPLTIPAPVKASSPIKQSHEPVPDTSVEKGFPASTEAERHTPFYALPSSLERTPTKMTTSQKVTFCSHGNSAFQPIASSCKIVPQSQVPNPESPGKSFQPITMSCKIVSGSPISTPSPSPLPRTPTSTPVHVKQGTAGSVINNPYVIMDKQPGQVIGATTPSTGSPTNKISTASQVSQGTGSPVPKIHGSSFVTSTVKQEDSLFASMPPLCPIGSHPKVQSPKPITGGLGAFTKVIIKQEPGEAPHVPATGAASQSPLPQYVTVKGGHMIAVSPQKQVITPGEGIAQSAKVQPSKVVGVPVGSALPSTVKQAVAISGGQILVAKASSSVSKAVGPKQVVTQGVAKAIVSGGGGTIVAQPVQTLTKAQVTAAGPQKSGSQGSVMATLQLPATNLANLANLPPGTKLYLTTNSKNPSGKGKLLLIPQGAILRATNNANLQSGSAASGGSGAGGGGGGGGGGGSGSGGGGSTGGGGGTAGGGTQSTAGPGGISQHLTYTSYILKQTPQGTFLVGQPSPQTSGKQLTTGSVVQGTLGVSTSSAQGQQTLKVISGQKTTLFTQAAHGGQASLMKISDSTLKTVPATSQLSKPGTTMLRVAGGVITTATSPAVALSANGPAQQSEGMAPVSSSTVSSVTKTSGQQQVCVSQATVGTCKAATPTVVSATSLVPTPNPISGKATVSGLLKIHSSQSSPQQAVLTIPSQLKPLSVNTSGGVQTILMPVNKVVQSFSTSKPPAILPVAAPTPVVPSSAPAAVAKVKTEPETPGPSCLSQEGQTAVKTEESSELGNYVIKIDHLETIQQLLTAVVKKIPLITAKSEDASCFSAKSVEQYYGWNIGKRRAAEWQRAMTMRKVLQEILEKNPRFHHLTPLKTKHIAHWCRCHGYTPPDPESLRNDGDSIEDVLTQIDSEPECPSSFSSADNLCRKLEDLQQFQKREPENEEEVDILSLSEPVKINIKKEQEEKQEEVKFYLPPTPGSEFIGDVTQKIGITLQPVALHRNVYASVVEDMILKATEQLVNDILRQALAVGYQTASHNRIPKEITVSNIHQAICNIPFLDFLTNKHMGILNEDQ
How it was run: (§1)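 His-tagged YEATS domains were expressed in E. coli Rosetta-2 (DE3) pLysS and purified on Ni-NTA. Partners were biotinylated peptide on streptavidin donor and Ni2+-chelate acceptor beads: AF9 30 nM with H3K9ac, GAS41 100 nM with H3K27ac, YEATS2 100 nM with H3K27cr. Peptides at 30 nM, buffer 50 mM HEPES pH 7.4, 100 mM NaCl, 0.1% BSA, 0.05% CHAPS. Thirteen-point 3-fold series from 54 μM to 0.1 nM, 4–6 replicates, signal normalised to no-compound control, four-parameter fit.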

[2] = target: T3, YEATS domain-containing protein 4 (Homo sapiens, UniProt O95619); assay: Inhibition of human His-GAS41 YEATS domain and biotinylated H3K27ac peptide interaction at 20 uM by AlphaScreen assay
T3 sequence (O95619 whole entry, the tested form may be a part): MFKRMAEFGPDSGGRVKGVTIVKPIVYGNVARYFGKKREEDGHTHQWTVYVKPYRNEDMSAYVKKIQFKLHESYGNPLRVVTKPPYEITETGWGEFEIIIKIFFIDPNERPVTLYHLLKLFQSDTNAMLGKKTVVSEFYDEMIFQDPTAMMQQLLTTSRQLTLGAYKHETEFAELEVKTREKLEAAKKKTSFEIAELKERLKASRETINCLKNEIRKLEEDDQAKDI

[3] = target: T4, Protein AF-9 (Homo sapiens) (UniProt P42568); assay: Inhibition of human His-AF9 YEATS domain and biotinylated H3K9ac peptide interaction at 20 uM by AlphaScreen assay
T4 sequence (whole entry): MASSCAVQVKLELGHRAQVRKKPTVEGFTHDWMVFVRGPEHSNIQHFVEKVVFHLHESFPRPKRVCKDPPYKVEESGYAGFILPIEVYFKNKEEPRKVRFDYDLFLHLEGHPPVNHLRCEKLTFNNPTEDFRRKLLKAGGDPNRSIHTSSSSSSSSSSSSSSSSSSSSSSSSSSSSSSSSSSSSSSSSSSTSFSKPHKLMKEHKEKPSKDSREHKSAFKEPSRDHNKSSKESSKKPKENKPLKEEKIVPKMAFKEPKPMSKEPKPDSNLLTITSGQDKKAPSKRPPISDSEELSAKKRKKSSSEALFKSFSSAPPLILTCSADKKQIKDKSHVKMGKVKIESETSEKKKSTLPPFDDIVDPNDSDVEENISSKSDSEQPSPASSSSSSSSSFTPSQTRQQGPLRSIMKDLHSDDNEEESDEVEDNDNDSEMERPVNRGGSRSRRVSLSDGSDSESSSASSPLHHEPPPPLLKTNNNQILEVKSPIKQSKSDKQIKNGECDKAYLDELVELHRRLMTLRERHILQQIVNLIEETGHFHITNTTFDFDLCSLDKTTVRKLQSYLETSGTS

[4] = target: T3, YEATS domain-containing protein 4; assay: Inhibition of human His-GAS41 YEATS domain and biotinylated H3K27ac peptide interaction by AlphaScreen assay; how it was run: as §1
[5] = target: T5, YEATS domain-containing protein 2 (Homo sapiens) (UniProt Q9ULM3); assay: Inhibition of human His-YEATS2 YEATS domain and biotinylated […] peptide interaction at 20 uM by AlphaScreen assay
T5 sequence (whole entry): T2 sequence (Q9ULM3 whole entry)

[6] = target: T4, Protein AF-9 (Homo sapiens); assay: Stabilization of AF9 in human HeLa cells assessed as inhibition of high temperature-induced AF9 protein degradation at 20 uM incubated for 5 hrs by cellular thermal shift assay; assay type: cell-based
How it was run: (§2)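 Cells (MOLM13, MV4;11 or HeLa) were treated with 20 μM compound or DMSO for 5 h, washed with PBS and resuspended in PBS with protease inhibitors, about 3 million cells per aliquot. Aliquots were heated 3 min at the indicated temperatures, then held 2 min at room temperature. Lysis was by NP40/glycerol/DTT buffer and three freeze-thaw cycles, followed by a 13,000 rpm spin at 4 °C. Soluble ENL, GAS41 or AF9 in supernatants was measured by western blot with β-actin loading control.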

MOLM-13 [7] = assay: Growth inhibition of human MOLM13 cells at 5 uM incubated for 3 days by CellTiter-Glo luminescent cell viability assay relative to control; assay type: functional; conditions: MOLM-13, 72 h, time 3 day, read-out: GI
How it was run: (§3)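 MOLM13 and MV4;11 were grown in RPMI-1640 + 10% FBS, U2OS in DMEM + 10% FBS. Treatment with DMSO or compound for 3 days. Viability read by CellTiter-Glo luminescence and expressed as % of DMSO-treated cells. Mean ± SEM, n = 3.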

[8] = target: YEATS domain-containing protein 4 (GAS41) (Homo sapiens) (UniProt O95619); assay: Stabilization of GAS41 in human MOLM13 cells assessed as inhibition of high temperature-induced GAS41 protein degradation at 20 uM incubated for 5 hrs by cellular thermal shift assay; conditions: MOLM-13
YEATS domain-containing protein 4 (GAS41) (Homo sapiens), sequence (O95619 whole entry, looked up, the tested form may be a part): as the sequence (O95619 whole entry, the tested form may be a part) above

MOLM-13 [9] = assay: Growth inhibition of human MOLM-13 cells incubated for 6 days by CellTiter-Glo luminescent cell viability assay; conditions: MOLM-13, 144 h
[10] = target: T6, Protein ENL (Homo sapiens) (UniProt Q03111); assay: Stabilization of ENL in human HeLa cells assessed as inhibition of high temperature-induced ENL protein degradation at 20 uM incubated for 5 hrs by cellular thermal shift assay; assay type: cell-based; how it was run: as §2
T6 sequence (whole entry): T1 sequence (Q03111 whole entry)

MOLM-13 [11] = assay: Growth inhibition of human MOLM13 cells at 10 uM incubated for 3 days by CellTiter-Glo luminescent cell viability assay relative to control; assay type: functional; conditions: MOLM-13, 72 h, time 3 day, read-out: GI; how it was run: as §3
Protein AF-9 = target: T7, Protein AF-9 (Homo sapiens, UniProt P42568); assay: Inhibition of human His-AF9 YEATS domain and biotinylated H3K9ac peptide interaction by AlphaScreen assay
T7 sequence (P42568 whole entry): T4 sequence (whole entry)

MOLM-13 [12] = assay: Growth inhibition of human MOLM13 cells incubated for 6 days in presence of JQ1 by CellTiter-Glo luminescent cell viability assay; conditions: MOLM-13, 144 h
[13] = target: YEATS domain-containing protein 4 (GAS41) (Homo sapiens) (UniProt O95619); assay: Stabilization of GAS41 in human MV4-11 cells assessed as inhibition of high temperature-induced GAS41 protein degradation at 20 uM incubated for 5 hrs by cellular thermal shift assay
[14] = target: T6, Protein ENL (Homo sapiens); assay: Stabilization of ENL in human MOLM13 cells assessed as inhibition of high temperature-induced ENL protein degradation at 20 uM incubated for 5 hrs by cellular thermal shift assay; assay type: cell-based; conditions: MOLM-13; how it was run: as §2
[15] = target: T6, Protein ENL (Homo sapiens); assay: Inhibition of human His-ENL YEATS domain and biotinylated H3K9ac peptide interaction at 5 uM by AlphaScreen assay
MV4-11 = assay: Growth inhibition of human MV4-11 cells at 2.5 to 50 uM incubated for 3 days by CellTiter-Glo luminescent cell viability assay relative to control; assay type: functional, cell-based; conditions: dose 2.5-50 µM, time 3.0 day; how it was run: as §3
U2OS = assay: Growth inhibition of ENL-independent human U2OS cells at 50 uM incubated for 3 days by CellTiter-Glo luminescent cell viability assay relative to control; assay type: functional, cell-based; conditions: time 3.0 day; how it was run: as §3
[16] = target: T6, Protein ENL (Homo sapiens); assay: Stabilization of ENL in human MV4-11 cells assessed as inhibition of high temperature-induced ENL protein degradation at 20 uM incubated for 5 hrs by cellular thermal shift assay; assay type: cell-based; how it was run: as §2

SMILES: Cc1cc2ncc(C(=O)NCc3ccc(CN4CCC4)cc3)cn2n1
IC50 (Protein ENL): > 5000 nM

SMILES: CC(C)(C)C1CCN1Cc1ccc(CNC(=O)c2ccc3nncn3c2)cc1 (configuration not stated)
IC50 (Protein ENL): 264 nM

SMILES: O=C(NCc1ccc(CN2CCC2)cc1)c1ccc2ncnn2c1
IC50 (Protein ENL): > 5000 nM

SMILES: O=C(NCc1ccc(CN2CCOCC2)cc1)c1ccc2nncn2c1
IC50 (Protein ENL): 891 nM

SMILES: O=C(NCc1ccc(CN2CCC2)cc1)c1ccc2nncn2c1
IC50 [1]: 18500 nM
inhibition [2]: Active
inhibition [3]: Active
IC50 [4]: > 54000 nM
inhibition [5]: Active

SMILES: O=C(NCc1cccc(CN2CCC2)c1)c1ccc2nncn2c1
IC50 (Protein ENL): 202 nM

More lines, main results first:

IC50 (Protein ENL): > 1000 nM
SMILES: CC(NC(=O)c1ccc2nncn2c1)c1ccc(CN2CCC2)cc1 (configuration not stated)

IC50 (Protein ENL): 266 nM
SMILES: CC(C)C1CCN1Cc1ccc(CNC(=O)c2ccc3nncn3c2)cc1 (configuration not stated)

Activity [6]: inactive
IC50 (Protein ENL): 621 nM
Activity [8]: inactive
GI50 (MOLM-13 [9]): 3640 nM
Activity [10]: Active
IC50 [1]: > 54000 nM
IC50 (Protein AF-9): 4930 nM
GI50 (MOLM-13 [12]): 1340 nM
Activity [13]: inactive
Activity [14]: Active
inhibition [15]: Active
inhibition [2]: Active
inhibition [3]: Active
IC50 [4]: > 54000 nM
inhibition [5]: Active
Activity [16]: Active
SMILES: CN(C)Cc1ccc(CNC(=O)c2ccc3nncn3c2)cc1
inhibition of growth at 5 µM (MOLM-13 [7]): 40%
inhibition of growth at 10 µM (MOLM-13 [11]): 80%
growth inhibition (GI) (MV4-11): Active
growth inhibition (GI) (U2OS): inactive
